# ChEMBL document CHEMBL3576840, “Helical Antimicrobial Sulfono-γ-AApeptides” (J Med Chem, 2015)
# Activity calls are given as the source filed them. The calls are words filed in the database; no cut-off is given here.
# How the values were obtained:
# Escherichia [1] = assay: Antimicrobial activity against Escherichia ATCC 25922 after 16 hrs; type: functional; conditions: ATCC 25922, 16 h
# In short: (§1)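 Broth microdilution: overnight cultures were reinoculated at 1:100, grown to mid-log phase, and diluted to 1 × 10^6 CFU/mL. Cells were mixed 1:1 with serial dilutions […] and incubated 16 h at 37 °C, then read at 600 nm. MIC is the lowest concentration with no growth. Repeated multiple times, in duplicate.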
# Staphylococcus aureus [2] = assay: Induction of membrane disruption in methicillin-resistant Staphylococcus aureus ATCC 33592 at 10 ug/ml incubated for 2 hrs by DAPI and propidium iodide staining based fluorescence microscopy; type: functional, organism-based
# In short: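 Mid-log bacteria treated with compound (10 μg/mL) at 37 °C for 2 h, pelleted, washed, stained with PI (5 μg/mL) then DAPI (10 μg/mL) for 15 min on ice; untreated cells as control; imaged by fluorescence microscopy under 100× oil immersion; PI uptake taken as membrane damage; three repeats.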
# Escherichia [3] = assay: Induction of cell aggregation of Escherichia ATCC 25922 at 10 ug/ml incubated for 2 hrs by DAPI and propidium iodide staining based fluorescence microscopy; type: functional, organism-based
# In short: (§2)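 Mid-log bacteria were incubated with 10 μg/mL compound for 2 h at 37 °C, pelleted at 5000 g and washed. Staining used PI (5 μg/mL) then DAPI (10 μg/mL), 15 min on ice. Imaged by fluorescence microscopy with a 100× oil objective; untreated bacteria served as controls.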
# N2a = assay: Cytotoxicity against mouse N2a cells assessed as cell viability after 36 hrs by MTT assay
# Pseudomonas aeruginosa = assay: Antimicrobial activity against Pseudomonas aeruginosa ATCC 27853 after 16 hrs; type: functional; conditions: ATCC 27853, 16 h; in short: as §1
# Enterococcus faecalis = assay: Antimicrobial activity against Enterococcus faecalis ATCC 700802 after 16 hrs; type: functional; conditions: ATCC 700802, 16 h; in short: as §1
# Staphylococcus aureus [4] = assay: Antimicrobial activity against methicillin-resistant Staphylococcus aureus ATCC 33592 after 16 hrs; type: functional; conditions: ATCC 33592, 16 h
# [5] = test system: Staphylococcus epidermidis; assay: Antimicrobial activity against methicillin-resistant Staphylococcus epidermidis RP62A after 16 hrs; type: functional
# Staphylococcus aureus [6] = assay: Bactericidal activity against methicillin-resistant Staphylococcus aureus ATCC 33592 at 12.5 to 50 ug/ml measured after 30 mins by colony count based time-kill assay; type: functional, organism-based
# In short: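 Time-kill: MRSA grown to mid-log in TSB, diluted to 10^6 CFU/mL, exposed to compound at several multiples of MIC for 10 min, 30 min, 1 h and 2 h; samples diluted 10^2–10^4-fold, plated on TSB agar, colonies counted after overnight 37 °C; viability plotted against time; three repeats.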
# [7] = Induction of hemolysis in human RBCs incubated for 1 hr; type: cell-based, Erythrocyte; conditions: red blood cells
# In short: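 Fresh K2EDTA human RBCs were washed in PBS until the supernatant was clear and diluted to a 5% v/v suspension. This was mixed with equal volumes of compound dilutions for 1 h at 37 °C, centrifuged, and supernatant absorbance read at 360 nm. Hemolysis was normalized between PBS (0%) and 2% Triton X-100 (100%) controls. At least three repeats, in duplicate.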
# Escherichia [8] = assay: Induction of membrane disruption in Escherichia ATCC 25922 at 10 ug/ml incubated for 2 hrs by DAPI and propidium iodide staining based fluorescence microscopy; type: functional, organism-based; in short: as §2
# Escherichia [9] = assay: Bactericidal activity against Escherichia ATCC 25922 at 25 and 50 ug/ml measured after 1 hr by colony count based time-kill assay; type: functional, organism-based
# In short: (§3)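 Time-kill: MRSA and E. coli were grown to mid-log phase in TSB and diluted to 10^6 CFU/mL. Suspensions were exposed to several compound concentrations for 10 min, 30 min, 1 h and 2 h. Samples were diluted 10^2–10^4-fold, plated on TSB agar and incubated overnight at 37 °C. Colonies were counted and plotted against exposure time. Three repeats.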
# Escherichia [10] = assay: Bactericidal activity against Escherichia ATCC 25922 assessed as reduction bacterial colony count at 25 ug/ml measured after 10 mins to 2 hrs by colony count based time-kill assay; type: functional; in short: as §3
# [11] = Stability in presence of 0.1 mg/ml pronase in 100 mM pH 7.8 ammonium bicarbonate buffer at 37 degC assessed as compound degradation after 18 hrs by HPLC method; type: physicochemical; conditions: pH 7.8, 18 h
# In short: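 Compound or control peptide AcVQIVYK (1 mg/mL) was incubated 18 h at 37 °C with Pronase in ammonium bicarbonate. Mixtures were dried by speed-vac at 60 °C, redissolved in water and run on analytical RP-HPLC: 5–100% acetonitrile/0.1% TFA gradient over 40 min at 1 mL/min.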
smiles,measurement,setting,value
NCCCC[C@@H](CN(CC(N)=O)S(=O)(=O)CCN)NC(=O)CN(C[C@H](Cc1ccccc1)NC(=O)CN(C[C@H](Cc1ccccc1)NC(=O)CN(C[C@H](Cc1ccccc1)NC(=O)CN(C[C@H](CCCCN)NC(=O)CN(C[C@H](Cc1ccccc1)NC(=O)CN(C[C@H](Cc1ccccc1)NC(=O)CN(C[C@@H](N)Cc1ccccc1)S(=O)(=O)Cc1ccccc1)S(=O)(=O)CCN)S(=O)(=O)Cc1ccccc1)S(=O)(=O)CCN)S(=O)(=O)Cc1ccccc1)S(=O)(=O)CCN)S(=O)(=O)Cc1ccccc1,MIC,Escherichia [1],4 µg/mL
same,Activity,Staphylococcus aureus [2],Active
same,Activity,Escherichia [3],Active
same,EC50,N2a,120 µg/mL
same,MIC,Pseudomonas aeruginosa,4 µg/mL
same,MIC,Enterococcus faecalis,2 µg/mL
same,MIC,Staphylococcus aureus [4],2 µg/mL
same,MIC,[5],2 µg/mL
same,Activity,Staphylococcus aureus [6],Active
same,HC50 at 1 h,[7],100 µg/mL
same,Activity,Escherichia [8],Active
same,Activity,Escherichia [9],Active
same,Activity,Escherichia [10],1 ×10⁵ CFU/ml
same,Stability,[11],Stable
